Source: ChEMBL document CHEMBL4825680, “Structure-based discovery of potent and selective small-molecule inhibitors targeting signal transducer and activator of transcription 3 (STAT3)” (Eur J Med Chem, 2021)
The source made the active and inactive calls. The rule behind the calls is not given here.

Legend:
[1] = Induction of apoptosis in human MDA231-LM2-4175 cells assessed as viable cells at 1 uM after 48 hrs by Annexin-V-FITC/propidium iodide staining based flow cytometric analysis (reference value: 94.4%); type: functional; settings: read-out: Activity
[2] = test system: MDA231-LM2-4175; assay: Inhibition of colony formation in human MDA231-LM2-4175 cells at 0.3 uM after 10 to 15 days by crystal violet staining based assay; type: functional, cell-based; settings: time 10-15 day
How it was run: (§1)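 Cells seeded at 0.5×10^3–1×10^3 per well; compound added the next day. Medium and compound renewed every 2–3 days. After about 10–15 days, colonies fixed with 4% paraformaldehyde, stained with crystal violet, scanned and quantified by image analysis. Triplicate.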

[3] = test system: MDA-MB-468; assay: Induction of apoptosis in human MDA-MB-468 cells assessed as necrotic cells at 3 uM after 48 hrs by Annexin-V-FITC/propidium iodide staining based flow cytometric analysis (reference value: 0.240%); type: functional
[4] = test system: MDA231-LM2-4175; assay: Induction of apoptosis in human MDA231-LM2-4175 cells assessed as increase in caspase-7 cleavage at 1 uM after 48 hrs by Western blot analysis; type: functional, cell-based
How it was run: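 Breast cancer cells given vehicle (0.1% DMSO) or compound, then lysed in RIPA buffer with PMSF and phosphatase inhibitors. BCA-quantified lysate (20–50 µg) run on 8 or 12% SDS-PAGE and transferred to PVDF. Blocked in 5% BSA, probed overnight at 4 °C for PARP and cleaved caspase-7, HRP secondary, ECL detection. β-actin as loading control.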

[5] = molecular target: T1, Signal transducer and activator of transcription 3 (Homo sapiens, UniProt P40763); assay: Inhibition of STAT3 phosphorylation at Tyr705 residue in human MDA231-LM2-4175 cells after 3 hrs by Western blotting analysis; type: cell-based; settings: dose 0.3-3 µM
T1 sequence (P40763 whole entry): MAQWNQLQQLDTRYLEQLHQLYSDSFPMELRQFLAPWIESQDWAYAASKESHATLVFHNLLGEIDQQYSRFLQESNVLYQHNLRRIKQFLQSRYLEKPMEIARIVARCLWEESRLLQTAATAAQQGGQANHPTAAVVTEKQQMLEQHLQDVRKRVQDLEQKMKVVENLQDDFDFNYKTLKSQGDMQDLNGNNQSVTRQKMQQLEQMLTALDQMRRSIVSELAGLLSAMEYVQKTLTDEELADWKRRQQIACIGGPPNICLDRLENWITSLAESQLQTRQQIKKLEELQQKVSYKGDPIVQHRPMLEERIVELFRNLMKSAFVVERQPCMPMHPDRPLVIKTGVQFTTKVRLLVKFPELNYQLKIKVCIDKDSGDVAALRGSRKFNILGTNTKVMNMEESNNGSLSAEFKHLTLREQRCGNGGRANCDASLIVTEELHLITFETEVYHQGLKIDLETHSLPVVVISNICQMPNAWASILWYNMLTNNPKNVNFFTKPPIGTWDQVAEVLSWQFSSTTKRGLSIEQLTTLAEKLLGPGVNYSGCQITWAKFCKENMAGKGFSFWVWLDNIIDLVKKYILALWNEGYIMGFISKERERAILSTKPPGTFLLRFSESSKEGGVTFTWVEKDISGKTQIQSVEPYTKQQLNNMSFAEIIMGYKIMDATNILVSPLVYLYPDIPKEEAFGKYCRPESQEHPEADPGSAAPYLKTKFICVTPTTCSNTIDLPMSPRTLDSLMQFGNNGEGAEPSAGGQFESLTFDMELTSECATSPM

[6] = test system: MDA-MB-468; assay: Inhibition of colony formation in human MDA-MB-468 cells at 0.3 uM after 10 to 15 days by crystal violet staining based assay; type: functional, cell-based; settings: time 10-15 day; how it was run: as §1
[7] = test system: MDA231-LM2-4175; assay: Antitumor activity against human MDA231-LM2-4175 cells xenografted in mouse assessed as reduction in Bcl-xL expression at 5 to 15 mg/kg, iv administered once daily for 20 days by Western blotting analysis; type: functional, organism-based; settings: dose 5-15 mg/kg, time 20.0 day
[8] = test system: Breast cancer cell line; assay: Antitumor activity against patient-derived breast cancer cells xenografted in NOD/SCID mouse assessed as reduction in Ki67 expression at 5 to 15 mg/kg, iv administered once daily for 20 days by immunohistochemical analysis; type: functional, organism-based; settings: Homo sapiens, dose 5-15 mg/kg, time 20.0 day
[9] = test system: MDA231-LM2-4175; assay: Effect on total STAT3 level in human MDA231-LM2-4175 cells at 0.3 to 3 uM measured after 3 hrs by Western blot analysis; type: functional, cell-based; settings: dose 0.3-3 µM
How it was run: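 Breast cancer cells were treated with vehicle (0.1% DMSO) or compound, then lysed in RIPA with PMSF and phosphatase inhibitors. 20–50 μg protein was run on 8 or 12% SDS-PAGE, blotted to PVDF, blocked in 5% BSA, probed with primary antibodies overnight at 4 °C, then HRP secondaries, with ECL detection.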

[10] = Metabolic stability in human liver microsomes assessed as clearance at 0.1 uM preincubated for 10 mins followed by NADPH addition and measured upto 60 mins by LC-MS/MS analysis; type: ADME, Microsome; settings: 1 h, time <=70 min
How it was run: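 Microsomes at 0.33 mg/mL in 0.1 M Tris pH 7.4 with 5 mM MgCl2; compound final 0.1 μM (0.01% DMSO, 0.005% BSA). Preincubated 10 min at 37 °C, then started with 1 mM NADPH. Sampled at 0, 7, 17, 30 and 60 min and quenched with cold methanol. Centrifuged, then analysed by LC-MS/MS.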

[11] = Half life in Sprague-Dawley rat at 10 mg/kg, po measured up to 24 hrs by LC-MS/MS analysis; type: ADME, organism-based; settings: in vivo
How it was run: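 Male SD rats given a single oral dose of 10 mg/kg in DMSO/0.5% HPMC (5/95, v/v). Blood was drawn at 0.25, 0.5, 1, 2, 4, 8 and 24 h, and plasma was analysed by LC-MS/MS on a BEH phenyl column with a formic acid water/acetonitrile mobile phase.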

[12] = molecular target: T1, Signal transducer and activator of transcription 3; assay: Inhibition of STAT3 DNA binding in human MDA-MB-468 cells at 0.3 to 1 uM after 3 hrs by EMSA analysis; type: cell-based; settings: dose 0.3-1 µM
How it was run: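 Cells exposed to vehicle or compound for 3 h. Nuclear extracts prepared and BCA-quantified. Nuclear protein (8–10 µg) incubated with biotinylated STAT3 or STAT5 probe, resolved on 6% native polyacrylamide gel, transferred to nylon membrane and detected with a gel-shift kit.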

[13] = molecular target: T1, Signal transducer and activator of transcription 3; assay: Inhibition of STAT3 in human MDA-MB-231 cells assessed as downregulation of c-Myc expression at 0.3 to 3 uM after 24 hrs by western blot analysis; type: cell-based; settings: dose 0.3-3 µM
How it was run: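 TNBC cells given vehicle (0.1% DMSO) or graded compound levels for 24 h, lysed in RIPA with PMSF and phosphatase inhibitors. BCA-quantified lysate (20–50 µg) run on SDS-PAGE, transferred to PVDF, blocked in 5% BSA. Probed overnight at 4 °C for Bcl-xL, Mcl-1 and c-Myc, with β-actin. HRP secondary, ECL detection. Three independent experiments.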

[14] = Induction of apoptosis in human MDA231-LM2-4175 cells assessed as late apoptotic cells at 1 uM after 48 hrs by Annexin-V-FITC/propidium iodide staining based flow cytometric analysis (reference value: 2.60%); type: functional
[15] = Toxicity in mouse xenografted with human MDA-MB-231-4175 cells assessed as morphological change in spleen at 5 to 15 mg/kg, […] once daily for 20 days by HE staining based assay; type: organism-based; settings: in vivo, iv, 480 h, dose 5-15 mg/kg, time 20 day
How it was run: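 Female NOD-SCID mice aged 4–5 weeks, given 2×10^6–3×10^6 MDA-MB-231-4175 cells subcutaneously in the flank. At about 100 mm³ tumour volume, randomised n=6/group: vehicle (PBS with 15% Cremophor EL), 5 or 15 mg/kg intraperitoneally daily. Killed at day 20; heart, liver, spleen, lung and kidney collected for morphological examination.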

[16] = test system: MDA231-LM2-4175; assay: Antitumor activity against iv dosed human MDA231-LM2-4175 cells xenografted in mouse assessed as tumor growth inhibition administered once daily for 20 days; type: functional, organism-based; settings: dose 5-15 mg/kg, time 20.0 day
[17] = test system: HCC70; assay: Antiproliferative activity against human HCC70 cells assessed as reduction in cell viability after 72 hrs by CCK8 assay; type: functional, cell-based; settings: HCC70, 72 h
How it was run: (§2)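 Cells seeded at 1000–8000 per well were grown overnight, then exposed to 0.1–100 μM compound or 0.1% DMSO vehicle for 72 h. CCK-8 was added for 0.5–4 h at 37 °C and absorbance read at 480 nm. Viability = (OD compound − blank)/(OD vehicle − blank) × 100, with medium as blank. IC50 fitted from three independent experiments.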

[18] = test system: MCF7; assay: Antiproliferative activity against human MCF7 cells assessed as reduction in cell viability after 72 hrs by CCK8 assay; type: functional, cell-based; settings: MCF7, 72 h; how it was run: as §2
[19] = test system: MDA-MB-231; assay: Induction of apoptosis in human MDA-MB-231 cells assessed as late apoptotic cells at 1 uM after 48 hrs by Annexin-V-FITC/propidium iodide staining based flow cytometric analysis (Rvb =3.05%); type: functional

Compound: O=C(Cc1c(-c2ccccc2)nc2ccccn12)Nc1ccc2c(c1)S(=O)(=O)C=C2
- viability at 1 µM [1]: 88.7%
- inhibition [2]: Active
- Activity [3]: 1.33%
- Activity [4]: Active
- inhibition [5]: Dose-Dependent Effect
- inhibition [6]: Active
- Activity [7]: Active
- Activity [8]: Active
- Activity [9]: inactive
- CLH [10]: 87 mL/min/g
- half-life [11]: 87.6 min
- inhibition [12]: Active
- inhibition [13]: Active
- Activity [14]: 4%
- Activity [15]: Non-Toxic
- Activity [16]: Dose-Dependent Effect
- IC50 [17]: 1100 nM
- IC50 [18]: 7.22 µM
- Activity [19]: 7.54%
